# Calls of active or inactive are those of the source. No cut-off for these calls is given here.
# Assays:
# [1] = test system: K562; experiment: Induction of mitochondrial membrane potential loss in human K562 cells assessed as cell population with intact mitochondrial membrane potential at 1.10 uM after 48 hrs by JC1 staining-based flow cytometry analysis (reference value: 92.94%); format: functional
# [2] = test system: K562; experiment: Induction of cell cycle arrest in human K562 cells assessed as accumulation at G2/M phase at 1.10 uM after 72 hrs by propidium iodide staining based flow cytometry (reference value: 8.19%); format: functional
# Procedure, shortened: (§1)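 For cell cycle, K562 cells were treated 72 h at 0, 0.55, 1.10 or 2.20 μM, with a solvent control. Cells were stained with PI and G1, S and G2/M fractions determined by flow cytometry.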
# [3] = test system: K562; experiment: Antiproliferative activity against human K562 cells assessed as reduction in cell growth after 72 hrs by MTT assay; format: functional, cell-based; conditions: K562, 72 h
# Procedure, shortened: (§2)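 Human HepG2, MCF-7, HCT-116 and K562 tumour cells plus normal L-02 hepatocytes and PBMCs were exposed to compounds for 72 h and growth was read by MTT. 5-Fu served as positive control. IC50 is the concentration inhibiting 50% of cell growth, given as mean ± standard deviation of three independent experiments.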
# [4] = test system: K562; experiment: Induction of apoptosis in human K562 cells assessed as reduction in bcl-xl protein expression after 24 hrs by chemiluminescence based protein array analysis; format: functional, cell-based
# Procedure, shortened: (§3)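 K562 cells were treated for 24 h, then proteins were extracted and run on a human apoptosis protein array. Chemiluminescent signals were detected with a digital imaging system.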
# [5] = test system: K562; experiment: Induction of apoptosis in human K562 cells assessed as reduction in clusterin protein expression after 24 hrs by chemiluminescence based protein array analysis; format: functional, cell-based; procedure, shortened: as §3
# [6] = test system: K562; experiment: Induction of cell cycle arrest in human K562 cells assessed as accumulation at G2/M phase at 0.55 uM after 72 hrs by propidium iodide staining based flow cytometry (reference value: 8.19%); format: functional; procedure, shortened: as §1
# [7] = test system: K562; experiment: Induction of mitochondrial membrane potential loss in human K562 cells after 48 hrs by JC1 staining-based flow cytometry analysis; format: functional, cell-based
# [8] = test system: PBMC; experiment: Cytotoxicity against human PBMC assessed as reduction in cell growth after 72 hrs by MTT assay; format: cell-based; procedure, shortened: as §2
# [9] = test system: K562; experiment: Induction of mitochondrial membrane potential loss in human K562 cells assessed as cell population with mitochondrial membrane potential collapse at 0.55 uM after 48 hrs by JC1 staining-based flow cytometry analysis (reference value: 7.04%); format: functional
# [10] = test system: K562; experiment: Induction of apoptosis in human K562 cells assessed as viable cells at 2.20 uM after 48 hrs by annexin V-FITC/propidium iodide staining based flow cytometry (reference value: 96.26%); format: functional; conditions: K562, 48 h, read-out: Activity
# [11] = test system: K562; experiment: Induction of cell cycle arrest in human K562 cells assessed as accumulation at S phase at 1.10 uM after 72 hrs by propidium iodide staining based flow cytometry (reference value: 35.68%); format: functional; procedure, shortened: as §1
# [12] = test system: K562; experiment: Induction of apoptosis in human K562 cells assessed as necrotic cells at 2.20 uM after 48 hrs by annexin V-FITC/propidium iodide staining based flow cytometry (reference value: 0.78%); format: functional
# [13] = test system: K562; experiment: Induction of cell cycle arrest in human K562 cells assessed as accumulation at G1 phase at 0.55 uM after 72 hrs by propidium iodide staining based flow cytometry (reference value: 56.13%); format: functional; procedure, shortened: as §1
# [14] = test system: K562; experiment: Induction of morphological changes in human K562 cells assessed as chromatin aggregation at 0.55 to 2.20 uM after 48 hrs by Hoechst 33258 staining based fluorescence microscopic analysis; format: functional, cell-based
# Procedure, shortened: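 After 48 h exposure at 0, 0.55, 1.10 or 2.20 μM, K562 cells were stained with Hoechst 33258. Nuclear morphology, including chromatin aggregation and nuclear rupture, was examined by fluorescence microscopy.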
# [15] = test system: K562; experiment: Induction of apoptosis in human K562 cells assessed as reduction in catalase protein expression after 24 hrs by chemiluminescence based protein array analysis; format: functional, cell-based; procedure, shortened: as §3
# [16] = test system: K562; experiment: Induction of cell cycle arrest in human K562 cells assessed as accumulation at S phase after 72 hrs by propidium iodide staining based flow cytometry; format: functional; procedure, shortened: as §1
# [17] = test system: K562; experiment: Induction of apoptosis in human K562 cells assessed as viable cells at 0.55 uM after 48 hrs by annexin V-FITC/propidium iodide staining based flow cytometry (reference value: 96.26%); format: functional; conditions: K562, 48 h, read-out: Activity
# [18] = test system: K562; experiment: Induction of mitochondrial membrane potential loss in human K562 cells assessed as cell population with mitochondrial membrane potential collapse at 2.20 uM after 48 hrs by JC1 staining-based flow cytometry analysis (reference value: 7.04%); format: functional
# [19] = Drug metabolism assessed as nitric oxide release after 210 mins; format: physicochemical; conditions: 3.5 h
# Procedure, shortened: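 NO released from the NO-donating derivatives was measured over time up to 210 min by Griess assay.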
# [20] = test system: K562; experiment: Induction of apoptosis in human K562 cells assessed as reduction in survivin level after 24 hrs by chemiluminescence based protein array analysis; format: functional, cell-based; procedure, shortened: as §3
# [21] = test system: MCF7; experiment: Antiproliferative activity against human MCF7 cells assessed as reduction in cell growth after 72 hrs by MTT assay; format: functional, cell-based; conditions: MCF7, 72 h; procedure, shortened: as §2
# [22] = test system: K562; experiment: Induction of cell cycle arrest in human K562 cells assessed as accumulation at S phase at 2.20 uM after 72 hrs by propidium iodide staining based flow cytometry (reference value: 35.68%); format: functional; procedure, shortened: as §1
# [23] = test system: K562; experiment: Induction of apoptosis in human K562 cells assessed as late apoptotic cells at 2.20 uM after 48 hrs by annexin V-FITC/propidium iodide staining based flow cytometry (reference value: 0.73%); format: functional
# [24] = test system: K562; experiment: Induction of apoptosis in human K562 cells assessed as late apoptotic cells at 0.55 uM after 48 hrs by annexin V-FITC/propidium iodide staining based flow cytometry (reference value: 0.73%); format: functional
# [25] = test system: HepG2; experiment: Antiproliferative activity against human HepG2 cells assessed as reduction in cell growth after 72 hrs by MTT assay; format: functional, cell-based; conditions: HepG2, 72 h; procedure, shortened: as §2
# [26] = test system: K562; experiment: Induction of apoptosis in human K562 cells assessed as viable cells at 1.10 uM after 48 hrs by annexin V-FITC/propidium iodide staining based flow cytometry (reference value: 96.26%); format: functional; conditions: K562, 48 h, read-out: Activity
# [27] = test system: K562; experiment: Induction of mitochondrial membrane potential loss in human K562 cells assessed as cell population with intact mitochondrial membrane potential at 2.20 uM after 48 hrs by JC1 staining-based flow cytometry analysis (reference value: 92.94%); format: functional
# [28] = test system: HCT-116; experiment: Antiproliferative activity against human HCT116 cells assessed as reduction in cell growth after 72 hrs by MTT assay; format: functional, cell-based; conditions: HCT-116, 72 h; procedure, shortened: as §2
# [29] = test system: K562; experiment: Induction of apoptosis in human K562 cells by annexin V-FITC/propidium iodide staining based flow cytometry; format: functional, cell-based
# [30] = test system: L02; experiment: Antiproliferative activity against human L02 cells assessed as reduction in cell growth after 72 hrs by MTT assay; format: functional, cell-based; conditions: L02, 72 h; procedure, shortened: as §2
# [31] = test system: K562; experiment: Induction of apoptosis in human K562 cells assessed as early apoptotic cells at 1.10 uM after 48 hrs by annexin V-FITC/propidium iodide staining based flow cytometry (reference value: 2.23%); format: functional
# [32] = test system: K562; experiment: Induction of cell cycle arrest in human K562 cells assessed as accumulation at G1 phase at 1.10 uM after 72 hrs by propidium iodide staining based flow cytometry (reference value: 56.13%); format: functional; procedure, shortened: as §1
# [33] = test system: K562; experiment: Induction of cell cycle arrest in human K562 cells assessed as accumulation at S phase at 0.55 uM after 72 hrs by propidium iodide staining based flow cytometry (reference value: 35.68%); format: functional; procedure, shortened: as §1
smiles,measurement,setting,value
CN1Cc2c(ccc3c2OCO3)[C@H]2[C@@H](OC(=O)CCCC(=O)OCC#CCOc3no[n+]([O-])c3S(=O)(=O)c3ccccc3)Cc3cc4c(cc3[C@H]21)OCO4,Activity,[1],71.34%
same,Activity,[2],6.69%
same,IC50,[3],1.12 µM
same,Activity,[4],Active
same,Activity,[5],Active
same,Activity,[6],10.28%
same,Activity,[7],Dose-dependent effect
same,IC50,[8],> 40 µM
same,Activity,[9],19.29%
same,viability at 2.2 µM,[10],45%
same,Activity,[11],52.04%
same,Activity,[12],1.16%
same,Activity,[13],47.82%
same,Activity,[14],Active
same,Activity,[15],Active
same,Activity,[16],Dose-dependent effect
same,viability at 0.55 µM,[17],88.3%
same,Activity,[18],51.15%
same,Drug metabolism,[19],30 µM
same,Activity,[20],Active
same,IC50,[21],6.9 µM
same,Activity,[22],59.72%
same,Activity,[23],28.97%
same,Activity,[24],3.47%
same,IC50,[25],3.91 µM
same,viability at 1.1 µM,[26],80.5%
same,Activity,[27],48.85%
same,IC50,[28],4.36 µM
same,Activity,[29],Dose-dependent effect
same,IC50,[30],6.04 µM
same,Activity,[31],16.46%
same,Activity,[32],41.27%
same,Activity,[33],41.89%
